Measurements published in ChEMBL document CHEMBL4130635, “2,4-Diaminoquinazolines as Dual Toll-like Receptor (TLR) 7/8 Modulators for the Treatment of Hepatitis B Virus” (J Med Chem, 2018).
Activity calls are given as the source filed them. The rule behind the calls is not given here.

What was measured:
TK6 = assay: Genotoxicity in human TK6 cells by in vitro micronuleus test; type: toxicity, cell-based
Outline: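 In vitro micronucleus test in TK-6 cells.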

[1] = Intrinsic clearance in mouse liver microsomes assessed per mg protein at 1 uM up to 60 mins; type: ADME, microsome; settings: read-out: CLH
[2] = Intrinsic clearance in rat liver microsomes assessed per mg protein at 1 uM up to 60 mins; type: ADME, microsome; settings: read-out: CLH
[3] = Stability in dog hepatocytes assessed compound turnover at 1 uM after 60 mins; type: ADME, cell-based, Canis lupus familiaris, Hepatocyte; settings: read-out: Drug metabolism
[4] = Tmax in Sprague-Dawley rat plasma at 10 mg/kg, po; type: ADME, organism-based
[5] = AUC (0 to last) in C57BL/6J mouse liver at 0.3 mg/kg, po by LC-MS analysis; type: ADME, organism-based; settings: in vivo
Outline: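 Healthy C57BL/6 mice were dosed once by mouth at 0.3, 1, 3, 10 or 30 mg/kg in 20% HP-β-CD, in groups of 15 per dose. Three mice per group were sacrificed at 0.5, 1, 2, 4 or 7 h, and plasma and liver compound levels were measured by LC–MS. Values were rounded to whole numbers.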

Liver [6] = assay: Induction of IFNalpha levels in C57BL/6J mouse liver at 3 mg/kg, po by ELISA (reference value: 30 pg/g); type: functional
Liver [7] = assay: Upregulation of IP-10 mRNA expression levels in C57BL/6J mouse liver at 30 mg/kg, po by RT-qPCR analysis (reference value: 1); type: functional
Plasma [8] = assay: Effect on cytokine profile in C57BL/6J mouse plasma assessed as IL-12p70 levels at 30 mg/kg, po by multiplex assay (reference value: 560 pg/ml); type: functional
Outline: (§1)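 Single oral gavage in 20% HP-β-CD to healthy C57BL/6 mice, groups of 15 at 0.3, 1, 3, 10 or 30 mg/kg. Three mice per group sacrificed at 0.5, 1, 2, 4 or 7 h. Plasma and liver cytokines by multiplex, maximum level reported, rounded to nearest multiple of 5.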

Liver [9] = assay: Effect on cytokine profile in C57BL/6J mouse liver assessed as IL-12p70 levels at 3 mg/kg, po by multiplex assay (reference value: 5 pg/g); type: functional, organism-based; outline: as §1
Liver [10] = assay: Effect on cytokine profile in C57BL/6J mouse liver assessed as IL-12p70 levels at 30 mg/kg, po by multiplex assay (reference value: 5 pg/g); type: functional; outline: as §1
Plasma [11] = assay: Effect on cytokine profile in C57BL/6J mouse plasma assessed as IFNgamma levels at 3 mg/kg, po by multiplex assay; type: functional, organism-based; outline: as §1
Liver [12] = assay: Effect on cytokine profile in C57BL/6J mouse liver assessed as IFNgamma levels at 3 mg/kg, po by multiplex assay; type: functional; outline: as §1
Plasma [13] = assay: Proinflammatory activity in C57BL/6J mouse plasma assessed as IL-1beta levels at 30 mg/kg, po by multiplex assay (reference value: 60 pg/ml); type: functional
Liver [14] = assay: Proinflammatory activity in C57BL/6J mouse liver assessed as IL-1beta levels at 1 mg/kg, po by multiplex assay; type: functional
Liver [15] = assay: Proinflammatory activity in C57BL/6J mouse liver assessed as IL-1beta levels at 3 mg/kg, po by multiplex assay; type: functional
Plasma [16] = assay: Proinflammatory activity in C57BL/6J mouse plasma assessed as CXCL-1 levels at 3 mg/kg, po by multiplex assay (reference value: 230 pg/ml); type: functional
Plasma [17] = assay: Proinflammatory activity in C57BL/6J mouse plasma assessed as IL-6 levels at 1 mg/kg, po by multiplex assay (reference value: 505 pg/ml); type: functional
Liver [18] = assay: Anti-inflammatory activity in C57BL/6J mouse liver assessed as IL-10 levels at 3 mg/kg, po by multiplex assay (reference value: 2 pg/g); type: functional; outline: as §1
Plasma [19] = assay: Anti-inflammatory activity in C57BL/6J mouse plasma assessed as IL-10 levels at 0.3 mg/kg, po by multiplex assay (reference value: 120 pg/ml); type: functional; outline: as §1
[20] = AUC (0 to last) in cynomolgus monkey plasma at 1 mg/kg, po by LC-MS analysis; type: ADME, organism-based, Macaca fascicularis; set-up: dose 1 mg/kg, time 0 - last, route oral
Outline: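 Healthy cynomolgus monkeys received single oral doses of 1, 3, 9 and 30 mg/kg, with a 2-week wash-out between doses. Systemic compound concentrations were measured by LC–MS at 0.25, 0.5, 1, 2, 4, 8 and 24 h postdose.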

Cynomolgus monkey [21] = assay: Effect on cytokine profile in cynomolgus monkey plasma assessed as IL-12P70 levels at 9 mg/kg, po after 24 hrs by Luminex assay (reference value: 2.17 pg/ml); type: functional, Macaca fascicularis
Outline: (§2)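 Healthy cynomolgus monkeys given single oral doses of 1, 3, 9 and 30 mg/kg, with a 2-week wash-out planned between doses. Systemic cytokine levels in plasma were sampled at 0.5, 1, 2, 4, 9 and 24 h postdose.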

Cynomolgus monkey [22] = assay: Effect on cytokine profile in cynomolgus monkey plasma assessed as IL-15 levels at 3 mg/kg, po after 24 hrs by Luminex assay (reference value: 20 pg/ml); type: functional, Macaca fascicularis; outline: as §2
Cynomolgus monkey [23] = assay: Effect on cytokine profile in cynomolgus monkey plasma assessed as IL-15 levels at 9 mg/kg, po after 24 hrs by Luminex assay (reference value: 20 pg/ml); type: functional, Macaca fascicularis; outline: as §2
Cynomolgus monkey [24] = assay: Proinflammatory activity in cynomolgus monkey plasma assessed as TNFalpha levels at 9 mg/kg, po after 24 hrs by Luminex assay (reference value: 285 pg/ml); type: functional, Macaca fascicularis
[25] = test system: Toll-like receptor 7/8 (Homo sapiens); assay: Agonist activity at TLR7/8 in human PBMCs assessed as decrease in intracellular HBV-rcDNA levels in human hepatocytes infected with HBV genotype C for 12 days followed by exposure to conditioned supernatant from up to 5 uM compound treated PBMCs measured after 42 days

Q: What does the source list for `CCC[C@@H](CCO)Nc1nc(N)nc2c(F)cccc12`?
A: Activity (TK6): Non-Toxic; microsomal CLint at 1 µM [1]: 100 µL/min/mg; microsomal CLint at 1 µM [2]: 24 µL/min/mg; metabolised at 1 h, 1 µM [3]: 77%; Tmax [4]: 30 min; AUClast [5]: 25 ng·h/g; Activity (Liver [6]): 765 pg/g; fold change (FC) (Liver [7]): 1180; Activity (Plasma [8]): 820 pg/mL; Activity (Liver [9]): Below limit of detection; Activity (Liver [10]): 2340 pg/g; Activity (Plasma [11]): Below limit of detection; Activity (Liver [12]): 150 pg/g; Activity (Plasma [13]): 70 pg/mL; Activity (Liver [14]): 16445 pg/g; Activity (Liver [15]): 22925 pg/g; Activity (Plasma [16]): >10000 pg/mL; Activity (Plasma [17]): 1150 pg/mL; Activity (Liver [18]): 1355 pg/g; Activity (Plasma [19]): 345 pg/mL; AUC(0-t) [20]: 75 ng·h/mL; Activity (Cynomolgus monkey [21]): 3.8 pg/mL; Activity (Cynomolgus monkey [22]): 60 pg/mL; Activity (Cynomolgus monkey [23]): 75 pg/mL; Activity (Cynomolgus monkey [24]): 350 pg/mL; Activity [25]: Active
